≈ marks a conversion by molar mass, not a printed value.

In ChEMBL document CHEMBL1155590, “Two novel cytotoxic benzofuran derivatives from Brazilian propolis” (2000) one finds Activity and EC50 data, which are given here for six compounds.

Assay type in all cases: functional
Test [1] relates to HT-1080. Kind of test: Cytotoxicity against human HT1080 cells by MTT assay. The following applies: for EC50: read-out: ED50 (the source's name). A digest of the protocol: (§1)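 MTT viability read-out, run by a previously described method. Cells were highly liver-metastatic murine colon 26-L5 carcinoma and human HT-1080 fibrosarcoma.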
The species entered for test [2] is Mus musculus. The test can be described thus: (§2) Cytotoxicity against mouse 26-L5 cells by MTT assay. A digest of the protocol: as §1
On the technique in general: Formazan colour is commonly taken as a measure of viable cells.

A short description of test [3]: as §2. The following applies: read-out: ED50 (the source's name). A digest of the protocol:
as §1

Take `C=C(C)C1Cc2cc(/C=C/C(=O)O)cc(CC=C(C)C)c2O1` (configuration not stated): the Activity entry in test [1] and in test [2] was “Not toxic” throughout.

Regarding `COc1cc([C@@H]2c3c(oc4cc(C(C)=O)c(O)cc34)C(=O)C[C@H]2COC(C)=O)ccc1O` [PROPOLIS-BENZOFURAN B], the values for the EC50 in test [1] and in test [3] were 43.2 µg/mL (≈ 98.5 µM) and 13.7 µg/mL (≈ 31.2 µM), respectively.

As for `COc1ccc(-c2oc3cc(O)cc(O)c3c(=O)c2OC)cc1` [ERMANIN], the EC50 in test [1] and in test [3] was less than 8 µg/mL each time.

For the compound `COc1ccc(-c2oc3cc(O)c(OC)c(O)c3c(=O)c2O)cc1` [BETULETOL], the EC50 in test [1] and in test [3] was less than 8 µg/mL in each case.

As to `COc1cc([C@@H]2OC=C(c3cc4cc(O)c(C(C)=O)cc4o3)C[C@H]2COC(C)=O)ccc1O` [PROPOLIS-BENZOFURAN A], the EC50 came out at 13.9 µg/mL (≈ 30.7 µM) in test [1] and 12.4 µg/mL (≈ 27.4 µM) in test [3].

For `COc1ccc(-c2oc3cc(O)cc(O)c3c(=O)c2O)cc1` [KAEMPFERIDE], the EC50 in test [1] and in test [3] was less than 8 µg/mL throughout.
